According to ChEMBL document CHEMBL4513216, “Probing the Open Global Health Chemical Diversity Library for Multistage-Active Starting Points for Next-Generation Antimalarials” (ACS Infect Dis, 2020):

Assay: Toxicity liver stage against HepG2, at 10uM
Assay type: cell-based
Design: test concentration 10 uM, cell line HepG2-A16-CD81EGFP
Details: human, HepG2-A16-CD81EGFP cells; read-out: INHIBITION
Method in brief: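 Uninfected HepG2-A16-CD81EGFP cells, 3 × 10^3 per well, 1536-well, plated on prespotted compound at 10 μM final, parasite-free screening media added to match infected plates; puromycin 10 μM positive, DMSO 0.5% negative; run in parallel with 48 h PbLuc assay at 37 °C, 5% CO2; viability by CellTiter-Glo luminescence, normalized to controls.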

Row | SMILES | cytotoxicity at 10 µM [%]
1 | Cc1cccc(-c2noc([C@@H]3C[C@@H](O)CN3Cc3ccc(CO)o3)n2)c1 | 7.38
2 | CC(C)(C)c1cc(C[C@H]2CNCC[C@H]2CC(=O)N2CCCCC2)no1 | -1.91
3 | CCN(CC)S(=O)(=O)c1ccc2c(c1)N(Cc1ccccn1)C(=O)CS2 | 3.51
4 | CCSc1ccccc1C(=O)NCC1CCN(Cc2ccsc2)CC1 | -8.44
5 | O=C(Cc1ccsc1)NCCc1ccoc1 | 5.5
6 | O=C(CC1CC1)N1Cc2nccn2CC(COc2cccnc2)C1 (stereo unspecified) | 5.09
7 | O=S(=O)(NCC1CCN(c2ccccn2)CC1)c1ccccc1F | -0.549
8 | CCn1c(NCc2ccc(OC)cc2)nc2c(C)nn(C)c2c1=O | 4.23
9 | CC(=O)N[C@H]1CCO[C@@H](c2cccc(NC(=O)Cc3ccccc3)c2)C1 | 8.3
10 | O=S(=O)(c1cn[nH]c1)N1CCCC(O)(CN2CCOCC2)CC1 (stereo unspecified) | 6.61
11 | Cc1ccnc(C2CCN(CCCOc3ccccc3F)C2)n1 (stereo unspecified) | 6.04
12 | CCOC(=O)c1n[nH]cc1-c1cncn1CC(C)n1nc(C)cc1C (stereo unspecified) | 2.25
13 | NC(=O)CN1CCCC1c1cncc(Oc2ccc(Cl)cc2)n1 (stereo unspecified) | -10.4
14 | Cc1nc(C)c(C(=O)N2CCCC2c2nc(O)cc(C(C)C)n2)s1 (stereo unspecified) | -29.4
15 | O=C(C1CC1)N1CCc2nc(C3CCN(C(=O)C4CC4)C3)nc(O)c2C1 (stereo unspecified) | -20.9
16 | Cc1nc(O)cc(C2CCCN2CCO)n1 (stereo unspecified) | -14.5
17 | CCc1nc2ccccc2c(=O)n1CC1(O)CCN(CC(=O)OC)CC1 | -4.99
18 | CC(=O)N1CCCC1c1cccc(Cc2ccc(F)cc2)n1 (stereo unspecified) | -1.98
19 | Cc1ncc(CNC(=O)CCc2cccc(F)c2)c(C2CCCN2C)n1 (stereo unspecified) | -6.82
20 | CC(C)CNC(=O)c1cc(C2CC2)nc2onc(C3CCNCC3)c12 | 10.8
21 | Cc1ccc(S(=O)(=O)NC(=O)CCC(F)(F)F)cc1N(C)C | -3.79
22 | CCCS(=O)(=O)NC(=O)c1cc(C)n(-c2ccccc2)n1 | -7.21
23 | Cc1nnc(NCc2ccc(Cl)cc2)o1 | 3.79

Row | SMILES | cytotoxicity at 10 µM [%]
24 | CCC(NC(=O)Cn1ccc(=O)n(C)c1=O)c1ccccc1OC (stereo unspecified) | 7.23
25 | COC(=O)NCC(=O)N(C)Cc1csc(C)n1 | 2.33
26 | O=C1NCCCCC1NC(=O)C1(c2cccc(C(F)(F)F)c2)CC1 (stereo unspecified) | -5.67
27 | COCC(C)NC(=O)CCSc1ccc(F)cc1 (stereo unspecified) | 1.28
28 | CSc1ccc(CNC2(c3ccc(F)cc3)CCOCC2)cc1 | -4.51
29 | N#Cc1cccc(Cl)c1NC1CCN(CC(N)=O)CC1 | -5.87
30 | CN(C)C1CCCN(C(=O)NCCc2cc(F)ccc2F)C1 (stereo unspecified) | -1.05
31 | CC(CNC(=O)N1CCC(CO)CC1)Cc1cccs1 (stereo unspecified) | -8.52
32 | Cc1ccc(NC(=O)NC(C)(C)c2noc(C)n2)cc1 | 12.6
33 | Cn1nc2c(cc1=O)CN(CC(=O)Nc1nccs1)CC2 | 7.07
34 | Cc1cc(C)n(C2CCCN(C(=O)c3ccc(N(C)C)nn3)C2)n1 (stereo unspecified) | -9.31
35 | CN(C)c1ccnc(N2CCC(NCCOc3ccccc3)CC2)n1 | -4.99
36 | O=C(Nc1ccccc1OC1CCOC1)c1cc[nH]n1 (stereo unspecified) | -1.57
37 | COCCN(C(=O)c1c[nH]c2ncccc12)C1CCCC1 | -3.08
38 | O=C(c1ccoc1)N1CCCCC1c1nc[nH]n1 (stereo unspecified) | -7.03
39 | CC(SCCS(C)(=O)=O)c1nc(Cc2ccccc2)no1 (stereo unspecified) | 2.25
40 | CCC(C)Oc1cc(C(=O)Nc2nc(C)ns2)ccn1 (stereo unspecified) | -1.02
41 | NCc1ccc(Oc2cccc(Cl)c2Cl)cc1 | 7.25
42 | O=C(O)c1ccnc(SCc2ccccc2)c1 | -9.98
43 | O=S(=O)(NC1CCCCC12OCCO2)c1cc(Cl)cc(Cl)c1 (stereo unspecified) | 11.5
44 | CCn1nc(C)cc1C(=O)N1CCOc2ccc(OC)cc21 | 14.3
45 | CC(=O)N1CCCN(C(=O)Cc2c(C)nc(C)[nH]c2=O)CC1 | -8.28
46 | CCS(=O)(=O)N1CCN(C(C)c2ccccc2OC)CC1 (stereo unspecified) | 4.55

Row | SMILES | cytotoxicity at 10 µM [%]
47 | CC(C)c1ccc(-n2cc(O)c(C(=O)O)n2)cc1 | -42.4
48 | NC(=O)N1CCCN(C2CCCCc3ccccc32)CC1 (stereo unspecified) | -43.9
49 | CC(Nc1ccc(CC(=O)N(C)C)cc1)C(=O)N(C)CCC#N (stereo unspecified) | 1.42
50 | CC(C)(NCC(=O)N1CCCC(C(N)=O)C1)c1ccc(Cl)cc1 (stereo unspecified) | 3.36
51 | CC(CNC(=O)c1ccccc1Oc1cccnc1)N(C)C (stereo unspecified) | -9.29
52 | O=C(NC1(c2cccc(F)c2)CCOCC1)c1cc[nH]n1 | -6.83
53 | COc1cc(C(=O)N(Cc2ccc(F)cc2)C2CC2)cc2c1OCCO2 | -1.33
54 | CC(NC(=O)NCC1(O)CCC1)c1ccc(OCC2CC2)c(F)c1 (stereo unspecified) | -4.69
55 | CS(=O)(=O)NCCCNC(=O)c1cccc(-n2cccc2)c1 | -9.86
56 | Cc1cc(C(=O)N2CCn3cc(CN4CCCC4)nc3C2)no1 | -79.3
57 | N#Cc1cccc(N2CC3(CCN(C(=O)C4CC=CC4)C3)CC2=O)c1 (stereo unspecified) | 1.77
58 | N[C@H]1CN(C(=O)Cc2ccc(Cl)c(Cl)c2)C[C@@H]1C1CC1 | -14.4
59 | Cc1cc(C)nc(NCc2cc3n(n2)CCCN(C(=O)C2CCC2)C3)n1 | -120
60 | Fc1cccc(-c2n[nH]cc2-c2nc(CN3CCOCC3)no2)c1 | -7.58
61 | COCCN1CCN(c2nc(C3CCCC3)nc3c2cnn3C)CC1 | -1.91
62 | Cc1ccnc(NCCNC(=O)Cc2c(C)[nH]c3c(C)ccc(C)c23)c1 | -1.89
63 | O=c1c(C(F)(F)F)cccn1Cc1nnc(-c2cccnc2)o1 | -2.93
64 | CCC[C@@H]1CN(Cc2c[nH]nc2-c2ccc(OC)cc2)C[C@H]1NC(C)=O | -0.566
65 | COCCN1CC(c2nc(CSC)no2)CCC1=O (stereo unspecified) | -7.74
66 | Cc1[nH]nc(CCC(=O)N2CCOC(CCc3ccccc3)C2)c1C (stereo unspecified) | -10.8
67 | O=C(Nc1ccccc1OCCc1ccccn1)NC1CCOCC1 | 2.43
68 | Cc1ccc(C)c(OCCNC(=O)[C@@H]2CCCCN2)c1 | 0.997
69 | NC(=O)c1noc(Cn2ccc3ccccc3c2=O)n1 | 1.39

Row | SMILES | cytotoxicity at 10 µM [%]
70 | Cc1nc(NCCSc2ccccn2)c2c(C)noc2n1 | 18.8
71 | Cc1ccc(F)cc1-c1ccc(N)nc1 | -143
72 | CC(C)c1nc(C(=O)N2C[C@H](C(C)C)[C@@H](N)C2)cs1 | -3.73
73 | CC(C)CN1CCCn2nc(CNC(=O)NC(C)(C)C)cc2C1 | -4.54
74 | Cc1cccc(OCC2CCCN(C(=O)Cn3ccccc3=O)C2)c1 (stereo unspecified) | -0.503
75 | CCn1c(CN2CCCC2)nnc1C1CCN(S(=O)(=O)CC)CC1 | -4.92
76 | COc1nc2c(cc1C(=O)N1C[C@@H](N)C[C@H]1C(=O)NC(C)C)CCC2 | 3.52
77 | O=C(Cn1c(=O)oc2ccccc21)N1Cc2cnn(CCO)c2C1 | 0.154
78 | O=C(C1CCCO1)N1CCC(n2cc(-c3ccsc3)nn2)CC1 (stereo unspecified) | -4.18
79 | O=C(Cc1ccccc1C(F)(F)F)N1CCC2(CC1)OCCCC2O (stereo unspecified) | -2.62
80 | CNC(=O)CC1CCN(Cc2nc(-c3cccc(Cl)c3)oc2C)CC1 | -9.75
81 | CNc1nc2c(c(C(=O)N3CCCC3)n1)CN(Cc1nccn1C)CC2 | -8.74
82 | O=C(c1cccc(=O)[nH]1)N(Cc1ccsc1)CC1CCCO1 (stereo unspecified) | -11.5
83 | CCCC(=O)N(C)C(c1cccc(F)c1)c1ccccn1 (stereo unspecified) | -2.51
84 | CC(C)Oc1ccc(CNC(=O)CN(C)S(C)(=O)=O)cc1F | -3.1
85 | Cn1ncc2c(=O)[nH]c(CN3CCc4sccc4C3)nc21 | -19
86 | COC(=O)c1cccc(S(=O)(=O)NCc2cccnc2N(C)C)c1 | 5.68
87 | Cc1cnn(CC2CCCCN2CCCS(=O)(=O)N(C)C)c1 (stereo unspecified) | -5.1
88 | Cc1cnc(CN(C)C2CCN(Cc3nc4ccccc4o3)C2)o1 (stereo unspecified) | -19.4
89 | Cc1cnn(CC2CN(CC(=O)N(C)Cc3ccccc3)CCO2)c1 (stereo unspecified) | -4.35
90 | Cc1cnc(CN(C)C2CCN(Cc3nccn3C)C2)o1 (stereo unspecified) | -7.03
91 | Cc1nc(C(=O)N2CCCC2c2cnn(C)c2)ccc1C#N (stereo unspecified) | -13.4
92 | Cc1ccc(-c2nc(CN(Cc3cccs3)CC3CCCO3)no2)cc1 (stereo unspecified) | 0.561

Row | SMILES | cytotoxicity at 10 µM [%]
93 | CCC(O)CN1CCN(C(=O)c2ccn(C)c(=O)c2)CC1 (stereo unspecified) | -10
94 | CC(=O)Nc1nc(C(=O)NCc2ccc(N3CCCC3)nc2)cs1 | -2.6
95 | Cc1nc2c(c(C)c1CC(=O)NCc1ccco1)c(=O)[nH]n2C | -42.5
96 | CCc1nc(C2CCCN(C(=O)NC(C)C)C2)no1 (stereo unspecified) | -14
97 | OC(CN1CCOCC1)CN1CCc2c(ncn2C2CC2)C1 (stereo unspecified) | 2.45
98 | CS(=O)(=O)N1CCN(CC(O)COc2ccc(F)cc2)CC1 (stereo unspecified) | 6.11
99 | COc1ccc(C(CNC(=O)Nc2cn[nH]c2)N2CCOCC2)cc1 (stereo unspecified) | 1.3
100 | CC1(C)CC(N(Cc2ccccc2)Cc2c[nH]cn2)CC(C)(C)N1 | 5.28
101 | O=C(NCc1ccco1)[C@H]1C[C@@H]2CCN(c3nncs3)C[C@H]2O1 | 1.84
102 | Cc1nc(Cn2c3c(ccc2=O)CC(NC(C)C)CC3)cs1 (stereo unspecified) | 6.39
103 | CCC1=N[C@@]2(CC[C@@H]3CN(Cc4ccccc4F)C[C@@H]32)C(=O)N1CC | -12.4
104 | CN1CCO[C@@H]2CN(S(=O)(=O)c3cccnc3)C[C@@H]2C1 | 6.17
105 | COCCn1cc2c(n1)C(CNCc1ccc(F)cc1)OCC2 (stereo unspecified) | -9.47
106 | COc1c(CNCc2ccc(C(=O)NC3CC3)cc2)c(C)nn1C | 3.18
107 | CN(C)CC1CN(C(=O)NCc2ccccc2)Cc2nccn2C1 (stereo unspecified) | -3.91
108 | Cc1nc(CN2C[C@@H]3CN(C(=O)c4ccnnc4)C[C@@H]3C2=O)cs1 | -7.41
109 | Cc1ccccc1CC(C)NCc1c(C)nn(C)c1N1CCOCC1 (stereo unspecified) | -13.1
110 | Cc1noc(C)c1CN1C[C@@H]2COC[C@H](C(=O)N3CCOCC3)[C@@H]2C1 | -70
111 | O=C(NCC1CC1)[C@H]1C[C@H]2CN(C(=O)NCc3ccccc3)C[C@@H]1O2 | 4.97
